In ChEMBL document CHEMBL3808288, “Identification and in Vivo Evaluation of Liver X Receptor β-Selective Agonists for the Potential Treatment of Alzheimer's Disease” (J Med Chem, 2016):
In brackets after ≈: the same amount, converted by molar mass. Activity calls are given as the source filed them. The rule behind the calls is not given here.

Legend:
[1] = target: T1, Oxysterols receptor LXR-alpha (Homo sapiens, UniProt Q13133); test: (§1) Agonist activity at LXRalpha (unknown origin) expressed in human HepG2 cells co-expressing ABCA1 promoter measured after 48 hrs by cell-based transactivation assay
T1 sequence (Q13133 whole entry): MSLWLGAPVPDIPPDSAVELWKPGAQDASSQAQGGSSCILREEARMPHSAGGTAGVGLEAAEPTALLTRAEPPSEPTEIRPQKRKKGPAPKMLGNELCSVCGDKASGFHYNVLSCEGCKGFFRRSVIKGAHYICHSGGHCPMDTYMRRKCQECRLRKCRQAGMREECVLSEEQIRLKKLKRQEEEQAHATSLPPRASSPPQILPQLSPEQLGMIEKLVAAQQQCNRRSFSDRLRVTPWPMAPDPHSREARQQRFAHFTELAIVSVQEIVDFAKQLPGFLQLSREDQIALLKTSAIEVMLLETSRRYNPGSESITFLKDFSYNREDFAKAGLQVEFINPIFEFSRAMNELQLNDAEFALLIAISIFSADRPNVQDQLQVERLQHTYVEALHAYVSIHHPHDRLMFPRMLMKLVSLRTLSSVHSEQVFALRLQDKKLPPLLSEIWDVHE

[2] = target: T2, Oxysterols receptor LXR-alpha (Homo sapiens) (UniProt Q13133); test: as §1
T2 sequence (whole entry): T1 sequence (Q13133 whole entry)

[3] = target: T1, Oxysterols receptor LXR-alpha; test: Agonist activity at GST-tagged LXRalpha-LBD (unknown origin) by LanthaScreen TR-FRET liver X receptor coactivator assay
In short: (§2)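 Cofactor recruitment assay using the ligand binding domains of LXRβ or LXRα. The read-out was EC50 and Emax, with Emax relative to a full agonist control.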

[4] = target: T3, Oxysterols receptor LXR-beta (Homo sapiens, UniProt P55055); test: (§3) Agonist activity at LXRbeta (unknown origin) expressed in human H4 cells co-expressing ABCA1 promoter measured after 48 hrs by cell-based transactivation assay
T3 sequence (P55055 whole entry): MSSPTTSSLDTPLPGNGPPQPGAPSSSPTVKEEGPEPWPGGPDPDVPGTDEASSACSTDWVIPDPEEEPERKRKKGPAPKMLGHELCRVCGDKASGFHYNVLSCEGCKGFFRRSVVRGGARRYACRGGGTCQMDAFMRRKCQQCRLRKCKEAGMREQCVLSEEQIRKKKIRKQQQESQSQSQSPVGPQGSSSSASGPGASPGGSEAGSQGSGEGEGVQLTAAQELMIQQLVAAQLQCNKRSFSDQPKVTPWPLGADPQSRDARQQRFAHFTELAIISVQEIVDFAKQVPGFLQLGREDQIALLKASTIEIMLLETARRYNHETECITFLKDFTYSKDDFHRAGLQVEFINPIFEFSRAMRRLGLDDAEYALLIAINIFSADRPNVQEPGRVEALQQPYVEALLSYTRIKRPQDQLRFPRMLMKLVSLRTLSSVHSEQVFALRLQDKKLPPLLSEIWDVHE

[5] = target: T4, Oxysterols receptor LXR-beta (Homo sapiens) (UniProt P55055); test: as §3
T4 sequence (whole entry): T3 sequence (P55055 whole entry)

[6] = target: T4, Oxysterols receptor LXR-beta (Homo sapiens); test: Agonist activity at GST-tagged LXRbeta-LBD (unknown origin) by LanthaScreen TR-FRET liver X receptor coactivator assay relative to T1317; in short: as §2
[7] = target: T3, Oxysterols receptor LXR-beta; test: Agonist activity at GST-tagged LXRbeta-LBD (unknown origin) by LanthaScreen TR-FRET liver X receptor coactivator assay; in short: as §2
[8] = target: T2, Oxysterols receptor LXR-alpha (Homo sapiens); test: Agonist activity at GST-tagged LXRalpha-LBD (unknown origin) by LanthaScreen TR-FRET liver X receptor coactivator assay T1317; in short: as §2
[9] = Solubility of the compound at pH 2; type: physicochemical; details: buffer
P-gp [10] = test: Efflux ratio in MDCK cells expressing rat P-gp assessed as ratio of permeability across basolateral to apical side over apical to basolateral side; type: ADME, cell-based, Canis lupus familiaris; details: dog, MDCK-MDR1
P-gp [11] = test: Efflux ratio in MDCK cells expressing human P-gp assessed as ratio of permeability across basolateral to apical side over apical to basolateral side; type: ADME, cell-based, Canis lupus familiaris; details: dog, MDCK-MDR1
Rhesus monkey [12] = test: Increase in amyloid beta40 in CSF of rhesus monkey at 10 mg/kg, po administered for 2 weeks; type: functional, Macaca mulatta
Mus musculus [13] = test: Toxicity in Tg2576 transgenic mouse assessed as increase in plasma triglyceride level at 10 mg/kg, sc dosed for 3 weeks; type: organism-based; details: in vivo, 504 h
In short: (§4)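 12-month-old Tg2576 mice were dosed subcutaneously for three weeks. Brain was assayed for ABCA1 protein, soluble apoE and DEA-soluble Aβ, and plasma and liver were assayed for triglycerides. Groups were compared with vehicle by ANOVA.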

Rhesus monkey [14] = test: Increase in amyloid beta42 in CSF of rhesus monkey at 5 mg/kg, po administered for 2 weeks; type: functional, organism-based; details: Macaca mulatta
Mus musculus [15] = test: Toxicity in Tg2576 mouse assessed as increase in liver triglyceride level at 10 mg/kg, sc dosed for 3 weeks; type: organism-based; details: in vivo, 504 h; in short: as §4
Rhesus monkey [16] = test: Increase in amyloid beta42 in CSF of rhesus monkey at 10 mg/kg, po administered for 2 weeks; type: functional, Macaca mulatta
Rhesus monkey [17] = test: Increase in amyloid beta40 in CSF of rhesus monkey at 5 mg/kg, po administered for 2 weeks; type: functional, organism-based; details: Macaca mulatta

CN(C)C(=O)c1ccc(-c2cnc(N3CCN(C(=O)OC(C)(C)C)CC3)c(C#N)c2)cc1Cl
EC50 [1]: 280 nM | Emax [2]: 40% | EC50 [3]: 1480 nM | EC50 [4]: 770 nM | Emax [5]: 103% | Emax [6]: 106% | EC50 [7]: 940 nM | Emax [8]: 50%

CN(C)C(=O)c1ccc(N2CCC(C3CCN(C(=O)[C@](O)(c4ccccc4)C(F)(F)F)CC3)CC2)cc1Cl
solubility [9]: 197 µM (≈ 109 µg/mL) | EC50 [1]: 500 nM | Emax [2]: 24% | efflux ratio (P-gp [10]): 4.3 | EC50 [4]: 550 nM | Emax [5]: 91% | efflux ratio (P-gp [11]): 1.8

O=S(=O)(c1ccccc1)N(CC(F)(F)F)c1ccc(C(O)(C(F)(F)F)C(F)(F)F)cc1 [T091317]
Activity (Rhesus monkey [12]): 25% | Activity (Mus musculus [13]): Toxic | Activity (Rhesus monkey [14]): inactive | Activity (Mus musculus [15]): Toxic | Activity (Rhesus monkey [16]): 25% | Activity (Rhesus monkey [17]): inactive
